# Measurements of several laboratories.
# Protocols differ between the studies behind these lines.
# PIK3CD: Phosphatidylinositol 4,5-bisphosphate 3-kinase catalytic subunit delta isoform (PIK3CD, Homo sapiens, UniProt O00329)
# COQ8A: Atypical kinase COQ8A, mitochondrial (COQ8A, Homo sapiens, UniProt Q8NI60)
# NTSR1: Neurotensin receptor type 1 (NTSR1, Homo sapiens, UniProt P30989)
Compound,target,effect on,mode,technique,pH,measurement,value
C=C[C@@]1(C)CC(=O)[C@]2(O)[C@@]3(C)[C@@H](O)CCC(C)(C)[C@@H]3[C@H](O)[C@H](OC(C)=O)[C@@]2(C)O1,"Adenylate cyclase type 5 (ADCY5, Homo sapiens, UniProt O95622)",cAMP,agonist,TR-FRET,,EC50,10 µM
Cc1nc(Nc2ccc3c(c2)/C(=C/c2ccccc2C)C(=O)N3)c2ccccc2n1,PIK3CD,enzyme activity,inhibitor,ADP detection,,IC50,0.126 µM
Cc1ccc(Nc2nc3nonc3nc2Nc2cccc(C(F)(F)F)c2)cc1Cl,COQ8A,ligand displacement,,TR-FRET,,IC50,0.97 µM
COc1ccccc1C1CCN(c2nc(C3CC3)nc3ccc(N4CCC(N(C)C)C4)cc23)CC1 (stereo not drawn),NTSR1,β-arrestin recruitment,agonist,,,EC50,~65700 µM
COc1cc2ncnc(N(C)c3ccc4c(c3)/C(=C/c3ccccc3)C(=O)N4C)c2cc1OC (mixture of isomers),PIK3CD,enzyme activity,inhibitor,ADP detection,,IC50,0.416 µM
CCCn1nc(C)c(-c2cc(C(=O)N3CCc4nc5cc(-c6ccccc6)[nH]n5c(=O)c4C3)[nH]n2)c1C,COQ8A,ligand displacement,,TR-FRET,,IC50,1.72 µM
C[C@]12CCC(=O)C=C1CC[C@@H]1[C@@H]2[C@@H](O)C[C@]2(CO)[C@@H](C(=O)CO)CC[C@@H]12,"Mineralocorticoid receptor (NR3C2, Homo sapiens, UniProt P08235)",reporter gene,agonist,luciferase,,EC50,0.056 µM
Cc1nc(N(C)c2ccc3c(c2)/C(=C/c2ccccc2Cl)C(=O)N3C)c2ccccc2n1,PIK3CD,enzyme activity,inhibitor,ADP detection,,IC50,> 1 µM
NC(=O)c1ncc(N2CCCCC2)nc1Nc1ccc(C2CCN(C[C@H]3CCN(c4ccc5c(c4)C(=O)N(C4CCC(=O)NC4=O)C5=O)C3)CC2)cc1 (stereo partly drawn),"Tyrosine-protein kinase BTK (BTK, Homo sapiens, UniProt Q06187, T474I)",binding,,SPR,,Kd,0.018 µM
COc1cc2ncnc(Nc3ccc4c(c3)/C(=C/c3ccccc3)C(=O)N4)c2cc1OC,PIK3CD,enzyme activity,inhibitor,ADP detection,,IC50,0.7 µM
CC(C)(C)OC(=O)N1CCN(Cc2ccn(Cc3ccc(Cl)cc3)c(=O)c2O)CC1,"Lysine-specific demethylase 6A (Homo sapiens, UniProt O15550)",enzyme activity,inhibitor,AlphaScreen,,IC50,5.43 µM
COc1ccccc1C1CCN(c2nc(C3(C(F)(F)F)CCCC3)nc3ccc(N(C)CCO)cc23)CC1,NTSR1,β-arrestin recruitment,agonist,,,EC50,18 µM
CCc1ccc(NC(=O)CSc2nc(-c3cccc(OC)c3)nc3c2Cc2c(CO)cnc(C)c2O3)cc1,COQ8A,ligand displacement,,TR-FRET,,IC50,2.17 µM
Nc1ncnc2c1ncn2[C@@H]1O[C@H](COP(=O)(O)OP(=O)(O)OP(=O)(O)O)[C@@H](O)[C@H]1O,"P2X purinoceptor 3 (P2rx3, Rattus norvegicus, UniProt P49654)",ion current,agonist,patch clamp,,EC50,0.271 µM
CC1(C)CCC(CN2CCN(c3ccc(C(=O)NS(=O)(=O)c4ccc(NCC5CCOCC5)c([N+](=O)[O-])c4)c(Oc4cnc5[nH]ccc5c4)c3)CC2)=C(c2ccc(Cl)cc2)C1,COQ8A,ligand displacement,,TR-FRET,,IC50,6.11 µM
COc1cc(/C=C/C(=O)O)ccc1O,"Sarcoplasmic/endoplasmic reticulum calcium ATPase 1 (ATP2A1, Oryctolagus cuniculus, UniProt P04191)",binding,,fluorescence,pH 7.2,Kd,86 µM
Cc1noc(C)c1Cc1ccc(C(=O)N2CCc3c(nc4cc(-c5ccccc5)[nH]n4c3=O)C2)o1,COQ8A,ligand displacement,,TR-FRET,,IC50,0.49 µM
COc1cc2ncnc(Nc3ccc4c(c3)/C(=C/c3cccc(Cl)c3)C(=O)N4C)c2cc1OC,PIK3CD,enzyme activity,inhibitor,ADP detection,,IC50,0.628 µM
